Measured values taken from ChEMBL document CHEMBL1124012, “Synthesis of sulfur-containing analogues of bestatin. Inhibition of aminopeptidases by alpha-thiolbestatin analogues” (J Med Chem, 1988).

Assays:
Aminopeptidase N = biological target: T1, Aminopeptidase N (Sus scrofa, UniProt P15145); experiment: Inhibitory activity against Aminopeptidase M
T1 sequence (P15145 whole entry): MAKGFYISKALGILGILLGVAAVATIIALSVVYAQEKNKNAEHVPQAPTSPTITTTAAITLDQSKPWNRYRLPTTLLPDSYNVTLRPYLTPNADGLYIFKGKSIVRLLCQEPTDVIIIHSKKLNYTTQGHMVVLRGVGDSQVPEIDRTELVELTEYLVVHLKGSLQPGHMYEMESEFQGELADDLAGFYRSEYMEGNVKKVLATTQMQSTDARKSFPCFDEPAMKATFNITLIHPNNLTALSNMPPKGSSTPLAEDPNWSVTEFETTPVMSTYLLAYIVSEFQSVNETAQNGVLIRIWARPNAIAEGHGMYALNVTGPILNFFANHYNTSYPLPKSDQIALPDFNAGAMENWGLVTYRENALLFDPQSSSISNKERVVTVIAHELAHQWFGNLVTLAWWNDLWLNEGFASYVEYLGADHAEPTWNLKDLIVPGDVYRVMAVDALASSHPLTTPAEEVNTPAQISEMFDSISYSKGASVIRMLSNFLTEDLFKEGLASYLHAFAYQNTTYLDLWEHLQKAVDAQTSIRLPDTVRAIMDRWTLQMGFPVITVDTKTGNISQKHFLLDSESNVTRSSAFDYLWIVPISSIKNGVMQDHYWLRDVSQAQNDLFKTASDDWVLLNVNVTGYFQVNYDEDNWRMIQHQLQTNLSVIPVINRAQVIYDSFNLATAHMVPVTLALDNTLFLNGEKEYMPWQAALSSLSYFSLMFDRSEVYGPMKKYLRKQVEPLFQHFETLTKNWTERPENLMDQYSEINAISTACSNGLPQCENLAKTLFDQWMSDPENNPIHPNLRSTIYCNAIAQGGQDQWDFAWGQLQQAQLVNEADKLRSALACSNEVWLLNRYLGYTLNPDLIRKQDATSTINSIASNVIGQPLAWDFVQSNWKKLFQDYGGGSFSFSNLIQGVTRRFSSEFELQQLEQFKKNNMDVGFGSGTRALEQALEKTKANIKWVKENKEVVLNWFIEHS

Aminopeptidase B = biological target: T2, Aminopeptidase B (Rattus norvegicus, UniProt O09175); experiment: Inhibitory activity against aminopeptidase B
T2 sequence (O09175 whole entry): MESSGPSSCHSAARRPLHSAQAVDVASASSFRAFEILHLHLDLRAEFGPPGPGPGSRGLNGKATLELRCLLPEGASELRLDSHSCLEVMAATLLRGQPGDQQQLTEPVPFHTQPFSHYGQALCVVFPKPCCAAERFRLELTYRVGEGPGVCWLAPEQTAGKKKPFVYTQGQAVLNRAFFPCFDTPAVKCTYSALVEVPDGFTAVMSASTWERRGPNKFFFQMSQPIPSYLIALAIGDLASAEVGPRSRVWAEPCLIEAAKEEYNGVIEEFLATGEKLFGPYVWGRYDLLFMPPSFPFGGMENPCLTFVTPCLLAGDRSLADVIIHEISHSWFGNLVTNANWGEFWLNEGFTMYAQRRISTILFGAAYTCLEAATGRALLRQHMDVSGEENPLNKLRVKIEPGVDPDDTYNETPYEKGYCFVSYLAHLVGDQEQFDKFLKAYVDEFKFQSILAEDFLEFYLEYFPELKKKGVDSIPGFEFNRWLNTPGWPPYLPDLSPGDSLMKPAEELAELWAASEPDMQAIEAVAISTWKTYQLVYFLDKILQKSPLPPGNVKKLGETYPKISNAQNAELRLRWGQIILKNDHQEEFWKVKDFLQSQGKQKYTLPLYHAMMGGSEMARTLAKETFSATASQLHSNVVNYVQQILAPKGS
Procedure, shortened: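 Aminopeptidase B at an estimated 4.6 nM, diluted 10-fold for tight binders, in 0.1 M PIPES pH 7.0 with 0.2 M NaCl and 1 mM DTT, 25 °C. Substrate was L-arginine p-nitroanilide, used near Km, with hydrolysis read at 405 nm. Where slow binding appeared, enzyme and inhibitor were preincubated 10–20 min before substrate was added.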

Cytosol aminopeptidase = Cytosol aminopeptidase (Homo sapiens, UniProt P28838); experiment: Inhibitory activity against Leucine aminopeptidase; parameters: species or system Streptomyces olivoreticuli
Procedure, shortened: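 Cytosolic leucine aminopeptidase, converted to Zn/Mg form by 4 h at 37 °C in 10 mM HEPES pH 8.0 with 5 mM MgSO4 and 1 M KCl. Assayed at 25 °C in 0.1 M Tris pH 8.5 with 5 mM MgCl2, enzyme 5 nM (1 nM for very tight binders).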

Chain of Cytosol aminopeptidase (P28838 whole entry): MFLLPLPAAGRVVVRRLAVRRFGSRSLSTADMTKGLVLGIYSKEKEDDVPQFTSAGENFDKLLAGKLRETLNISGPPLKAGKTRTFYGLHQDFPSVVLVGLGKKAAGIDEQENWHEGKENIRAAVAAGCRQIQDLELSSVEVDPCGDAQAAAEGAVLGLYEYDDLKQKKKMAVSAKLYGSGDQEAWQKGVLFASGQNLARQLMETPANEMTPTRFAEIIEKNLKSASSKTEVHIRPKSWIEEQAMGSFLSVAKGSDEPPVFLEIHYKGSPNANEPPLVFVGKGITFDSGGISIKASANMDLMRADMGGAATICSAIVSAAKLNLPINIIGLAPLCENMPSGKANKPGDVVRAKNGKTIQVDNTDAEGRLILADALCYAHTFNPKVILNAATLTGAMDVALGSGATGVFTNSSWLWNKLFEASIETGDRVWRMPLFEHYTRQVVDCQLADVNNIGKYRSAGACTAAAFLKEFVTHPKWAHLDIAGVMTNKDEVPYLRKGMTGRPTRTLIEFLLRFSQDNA

| Ki (Aminopeptidase N) [µM] | Ki (Aminopeptidase B) [µM] | Ki (Cytosol aminopeptidase) [µM] | Structure (SMILES) |
| --- | --- | --- | --- |
| 4.4 | 0.0046 | 0.55 | CC(C)C[C@H](NC(=O)[C@@H](S)[C@H](N)Cc1ccccc1)C(=O)O [listing 1 of 2 here] |
| 0.02 | 0.13 | 450 | CC(C)C[C@@H](N)CS |
|  | 100 |  | NCCCC[C@@H](N)CO |
| 20 | 39 | 0.51 | CC(C)CCNC(=O)[C@@H](O)[C@H](N)Cc1ccccc1 |
|  | 0.06 |  | CC(C)C[C@H](NC(=O)[C@@H](O)[C@H](N)Cc1ccccc1)C(=O)O [UBENIMEX] |
| 355 | > 200 | 507 | CC(C)C[C@H](N)C(C)O (some centres undefined) |
| 32 | 35.7 | 26 | CC(C)CCNC(=O)[C@H](S)[C@@H](N)Cc1ccccc1 |
| 40.3 | 2.4 | 0.33 | CC(C)C[C@H](/N=C(\S)[C@@H](O)[C@H](N)Cc1ccccc1)C(=O)O |
| 703 | > 1000 | 4.4 | CC(C)CC/N=C(\S)[C@@H](O)[C@H](N)Cc1ccccc1 |
| 6 | 7 | > 500 | CC(C)C[C@H](N)C(C)S (some centres undefined) |
| 1000 | > 1000 | 33 | COC(=O)C(O)[C@H](N)Cc1ccccc1 (some centres undefined) |
| > 1000 | > 1000 | > 1000 | CC(C)C[C@@H](N)CO |
| 9.1 | 0.0064 | 1 | CC(C)C[C@H](NC(=O)[C@@H](S)[C@H](N)Cc1ccccc1)C(=O)O [listing 2 of 2 here] |
| 0.11 | 0.00091 | > 1000 | NCCCC[C@@H](N)CS |
| 4.9 | 4 | 16.7 | CC(C)CCNC(=O)[C@@H](S)[C@H](N)Cc1ccccc1 |

| Structure (SMILES) | Ki (Aminopeptidase N) [µM] | Ki (Aminopeptidase B) [µM] | Ki (Cytosol aminopeptidase) [µM] |
| --- | --- | --- | --- |
| COC(=O)C(S)[C@H](N)Cc1ccccc1 (some centres undefined) | 307 | 159 | 300 |
